Arr AP2 block: blocks beta-arrestin peptide binding to AP2 adaptin | hit rate 0.31% among 340,000 | inhibition, % at 10 µM | FITC-arrestin peptide / GST-AP2 beads, flow cytometry; AP2 beta2 appendage carries R879A mutation;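 active = inhibition above a set limit, near 3 SD of compounds lacking own fluorescence, cut at about 54% in these data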
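Material – GST-tagged AP2 beta2-adaptin appendage (R879A) on 4 µm glutathione beads · Probe or stimulus – fluorescein-tagged arrestin peptide at 50 nM final · Timing – 12 min plus 1 h, RT · Detection – bead flow cytometry, FITC channel · Read-out basis – inhibition as reduced fluorescein signal on beads, percent · Medium – PBS plus Tween 20 (0.05%) and BSA (0.1%)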
GalR3 antag: blocks the human galanin receptor 3 | O60755 | HEK293 GalR3-CNG cAMP membrane potential fluorescence; galR3 body fused to GalR1 C-terminus | inhibition, % at 3 µM | hit rate 0.44% among 360,000;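 active = inhibition above the screen-wide average plus 3 SD, cut at about 13% in these data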;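 also: forskolin and galanin both at EC90 stimulate the cells; cAMP rise reported by CNG channel membrane potential dye signal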
GC-A act: GC-A (human) enzyme activation; P16066; HEK293 GC-A cells, cGMP TR-FRET, EC30 ANP; 0% at EC30 ANP, 100% saturating ANP; activation, % at 10 µM; hit rate 0.14% among 370,000; AID 1671463; in the data active = activation above about 40%
Target sequence (P16066 whole entry, looked up): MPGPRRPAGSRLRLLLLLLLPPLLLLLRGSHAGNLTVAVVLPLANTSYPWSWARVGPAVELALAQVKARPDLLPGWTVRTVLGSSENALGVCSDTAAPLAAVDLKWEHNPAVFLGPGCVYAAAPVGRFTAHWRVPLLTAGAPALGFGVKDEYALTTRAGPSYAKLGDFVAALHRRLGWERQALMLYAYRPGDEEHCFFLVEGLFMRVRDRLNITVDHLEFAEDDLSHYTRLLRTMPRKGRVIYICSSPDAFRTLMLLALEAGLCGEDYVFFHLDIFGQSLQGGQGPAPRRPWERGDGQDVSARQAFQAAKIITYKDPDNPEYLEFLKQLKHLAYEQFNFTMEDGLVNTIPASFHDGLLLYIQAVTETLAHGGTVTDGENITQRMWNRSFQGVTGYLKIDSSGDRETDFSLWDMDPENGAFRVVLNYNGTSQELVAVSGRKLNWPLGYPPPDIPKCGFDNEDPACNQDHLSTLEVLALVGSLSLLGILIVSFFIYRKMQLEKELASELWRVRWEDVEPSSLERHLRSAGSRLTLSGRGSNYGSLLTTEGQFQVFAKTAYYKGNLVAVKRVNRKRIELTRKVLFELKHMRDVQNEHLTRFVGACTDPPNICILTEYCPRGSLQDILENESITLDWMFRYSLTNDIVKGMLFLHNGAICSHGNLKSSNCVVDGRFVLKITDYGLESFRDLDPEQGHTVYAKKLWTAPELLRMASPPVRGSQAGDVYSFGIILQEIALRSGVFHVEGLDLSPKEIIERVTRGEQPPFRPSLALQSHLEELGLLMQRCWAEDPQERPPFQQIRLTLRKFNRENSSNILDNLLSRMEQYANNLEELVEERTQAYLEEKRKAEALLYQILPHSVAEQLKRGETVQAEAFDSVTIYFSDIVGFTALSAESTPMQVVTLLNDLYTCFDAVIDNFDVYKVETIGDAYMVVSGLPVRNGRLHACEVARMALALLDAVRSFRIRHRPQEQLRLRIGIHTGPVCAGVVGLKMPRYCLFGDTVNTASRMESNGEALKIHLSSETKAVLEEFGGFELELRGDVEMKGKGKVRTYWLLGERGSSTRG
NPR2 activator: GC-B (human) receptor activation | HEK293-GC-B cells, CNP EC30, cGMP TR-FRET; 0% at EC30 CNP, 100% saturating CNP | activation, % at 10 µM | hit rate 0.11% among 370,000 | AID 1920062;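 active = activation at 10 µM reaching about 35% in either raw or pattern-adjusted values, limit read from the data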
GalR3 antag conf: confirmation of human galanin receptor 3 antagonists; shares compounds with GalR3 antag; HEK293 GalR3 CNG cAMP biosensor, membrane potential fluorescence; galR3 fused to GalR1 carboxy tail; challenged with forskolin and galanin at EC90; inhibition, % at 3 µM; hit rate 59% among 1,600; AID 652245;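 active = inhibition above the primary screen's cutoff, the mean inhibition of all screened compounds plus 3 SD, cut at about 13% in these data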
CNG parental: parental cell agonism counter-screen for GalR3 antagonists. shares compounds with GalR3 antag. HEK293-CNG parental cells, cAMP membrane potential fluorescence; normalised: DMSO wells 0%, forskolin wells 100%. activation, % at 3 µM. hit rate 10% among 1,600. AID 652268; in the data active = activation above about 1.3%
Hits are given with their value; - = inactive; . = no result shown. Shown are actives, neighbours in structure and some others; about 0.94% of the full set was active somewhere.

SMILES | Arr AP2 block | GalR3 antag | GC-A act | NPR2 activator | GalR3 antag conf | CNG parental
COc1cccc(N2CCN(c3ncnc4c3cnn4-c3ccc(C)cc3C)CC2)c1 | - | 67.2 | - | - | 97.0 | -
C#CCNC(=O)c1cc2cccnc2nc1N | . | - | - | - | . | .
CC(=O)c1ccc(S(=O)(=O)N2CCN(C(=O)C(=O)c3cccc(C(F)(F)F)c3)CC2)cc1 | . | - | - | - | . | .
CCOC(=O)CCP(=O)(O)C(O)c1ccc(OC)cc1 (centres undefined) | - | - | - | - | . | .
O=C(OC1CCOC1=O)c1ccc(N2CCCC2)c([N+](=O)[O-])c1 (centres undefined) | - | 20 | - | - | - | -
O=C(c1ccc([N+](=O)[O-])s1)N1CCN(c2ccccc2)CC1 | - | 50 | - | - | - | -
COc1ccc(NC(=O)c2cc(S(=O)(=O)N3CCOCC3)ccc2N2CCOCC2)cc1 | - | - | - | - | . | .
COC(=O)[C@]12CCCCC=C1N(CCc1ccc(OC)c(OC)c1)C(=O)[C@H](CC(=O)NCc1cccc3ccccc13)C2 | . | - | - | - | . | .
COC(=O)[C@]12C[C@H](CC(=O)NCCC(C)C)C(=O)N(Cc3cccc4ccccc34)C1=C[C@H](COCc1ccccc1)O[C@@H]2C | . | . | - | - | . | .
N#C/C(=C/c1cn(-c2ccccc2)nc1-c1cccc(S(=O)(=O)N2CCCC2)c1)C(=O)NCc1ccco1 | - | 13.8 | - | - | 23.0 | -
COc1cccc(C=NNC(=O)CSc2nc3ccccc3[nH]2)c1O | . | . | - | - | . | .
COC(=O)COc1ccc(S(=O)(=O)NCc2ccncc2)cc1 | - | 96 | - | - | 113 | -
O=C(Nc1ccncc1)c1ccc2c(c1)C(=O)N(C1CCCCC1)C2=O | - | 46 | - | - | 57 | -
COc1ccc(-c2nc(C#N)c(NCc3ccc(F)cc3)o2)cc1OC | - | 13 | - | - | 25 | -
O=C(O)CCc1ccc(-c2cccs2)n1CC(=O)Nc1ccccc1C(F)(F)F | - | 15.1 | - | - | - | -
O=C(Nc1ccccc1)c1nn(-c2cccc(C(F)(F)F)c2)ccc1=O | - | 45 | - | - | 50 | -
COCCN=C1Sc2ccccc2[C@@H]2C[C@H]3[C@H](CON3C)CN12 | . | - | - | - | . | .
O=C(CN1CCC(c2nc3ccccc3s2)CC1)N1CCCCC1 | - | - | - | - | . | .
COC(=O)c1nn(-c2cccc(C(F)(F)F)c2)ccc1=O | - | - | - | - | . | .
CCN(CC)S(=O)(=O)c1ccc(NC(=O)c2ccc(N(C)S(C)(=O)=O)cc2)cc1 | - | 103 | - | - | 104 | -
COc1cc(NC(=O)COc2cccc(C)c2C)ccc1NC(=O)c1ccco1 | - | 14 | - | - | - | -
Cc1ccc(S(=O)(=O)NCc2ccncc2)cc1C | - | 88 | - | - | 105 | -
O=C(NCCc1c[nH]c2ccccc12)OCc1cn(-c2cccc(Cl)c2)nn1 | . | . | - | - | . | .
Cc1ccc(CN2CCCCC(NC(=O)Nc3cccc(F)c3)C2=O)cc1 (centres undefined) | . | . | - | - | . | .
C[C@H](CO)N1C[C@H](C)[C@H](CN(C)C(=O)Nc2ccc(F)cc2)Oc2ncc(Br)cc2C1=O | . | - | - | - | . | .
SMILES | Arr AP2 block | GalR3 antag | GC-A act | NPR2 activator | GalR3 antag conf | CNG parental
CCOC(=O)C1CCN(S(=O)(=O)c2ccc3c(c2)CC(C)N3C(=O)C2CC2)CC1 (centres undefined) | - | 17.2 | - | - | - | -
O=C(O)CNC(=S)N(Cc1ccccc1Cl)C1CCCCC1 | - | 14.4 | - | - | - | -
CC(=O)N1CCc2cc(Br)c(S(=O)(=O)NCc3ccc(Cl)cc3)cc21 | . | . | - | - | . | .
CN1CCN(C(=O)c2ccc3c(c2)N(C)C(=O)/C(=C/c2cccc(Cl)c2)S3)CC1 | - | - | - | - | . | .
COc1ccc(OC[C@@H](O)CNC(=O)c2cccc3c2C(=O)c2ccc(Cl)cc2S3(=O)=O)cc1 | - | 78 | - | - | 58 | -
CCOC(=O)C1CCN(C2CCN(Cc3nc(-c4ccccc4)no3)CC2)CC1 | - | 13 | - | - | - | -
CC(=O)c1ccc(-c2cc(C(C)=O)c3n(c2=O)CCC3)cc1 | . | . | - | - | . | .
O=C(Nc1ccc(F)cc1)OCc1cn(Cc2ccccc2F)nn1 | . | . | - | - | . | .
CCOC(=O)[C@]12CCCC=C1N(Cc1ccc(OC)cc1)C(=O)[C@@H]2CC(=O)NCc1cccc(C(F)(F)F)c1 | . | . | - | - | . | .
CCOc1ncccc1C(=O)Nc1ccc(C)c(S(=O)(=O)N2CCCCCC2)c1 | - | - | - | - | . | .
COc1cc(NC(=O)COc2cc(O)c3c(c2)OC(C)(C)CC3=O)cc(OC)c1OC | - | 44.8 | - | - | 101.5 | -
CCNC(=O)NC(=O)C(C)OC(=O)[C@H](C)NS(=O)(=O)c1c(C)c(C)cc(C)c1C (some centres undefined) | - | 39 | - | - | - | -
Nc1ncnc2c1nc(N1CCCCC1)n2[C@@H]1O[C@H](CO)[C@@H](O)[C@H]1O | - | - | - | - | . | .
OCc1c(Cl)nc2ccccn12 | - | 14 | - | - | - | -
COC(=O)[C@]12CCCCC=C1N(Cc1ccc(OC)cc1)C(=O)[C@@H]2CC(=O)NCCc1ccccc1OC | . | . | - | - | . | .
O=C1NC(=O)C(c2ccccc2[N+](=O)[O-])=C1Nc1ccc(O)c(Cl)c1 | - | 12.9 | - | - | - | -
O=C(/C=C/c1ccc(F)cc1)Nc1ccc(S(=O)(=O)Nc2ncccn2)cc1 | - | - | - | - | . | .
S=C(NCc1ccco1)Nc1ccc(Cl)c(Cl)c1 | - | - | - | - | . | .
CCOc1nc(C#N)nc(N2CCCCC2)n1 | - | 95 | - | - | 108 | -
COc1ccc2[nH]c(O)c(N=NC(=N)N)c2c1 | - | 14.3 | - | - | - | -
O=C(CN(Cc1cccs1)C(=O)CSc1nnc(COc2ccccc2)o1)NC1CCCCC1 | - | 13 | - | - | - | -
Cc1cc(=O)[nH]c(SCC(=O)c2ccc3c(c2)NC(=O)CO3)n1 | - | 15 | - | - | - | -
C[n+]1c2n(c3ccccc31)N=C(c1cc(C(C)(C)C)c(O)c(C(C)(C)C)c1)CS2 | - | 19 | - | - | 30 | 17
COc1ccccc1CC(=O)Nc1cccc(S(=O)(=O)N2CCOCC2)c1 | - | - | - | - | . | .
COCCN1C(=O)C2=C(C1=O)C1N(C)c3ccccc3[C@@]13C[C@@H](CO)N(C(=O)CCC(=O)OC)C3=N2 (some centres undefined) | . | . | - | - | . | .

Bioassay records as filed in PubChem.
